In ChEMBL document CHEMBL1134384, “Development of new carboxylic acid-based MMP inhibitors derived from functionalized propargylglycines” (J Med Chem, 2001):
Converted amounts (≈) assume the structure as drawn.

Assays:
[1] = target: T1, Interstitial collagenase (Homo sapiens, UniProt P03956); experiment: Inhibitory activity against human matrix metalloprotease-1 in quenched fluorescence assay at […]
T1 sequence (P03956 whole entry): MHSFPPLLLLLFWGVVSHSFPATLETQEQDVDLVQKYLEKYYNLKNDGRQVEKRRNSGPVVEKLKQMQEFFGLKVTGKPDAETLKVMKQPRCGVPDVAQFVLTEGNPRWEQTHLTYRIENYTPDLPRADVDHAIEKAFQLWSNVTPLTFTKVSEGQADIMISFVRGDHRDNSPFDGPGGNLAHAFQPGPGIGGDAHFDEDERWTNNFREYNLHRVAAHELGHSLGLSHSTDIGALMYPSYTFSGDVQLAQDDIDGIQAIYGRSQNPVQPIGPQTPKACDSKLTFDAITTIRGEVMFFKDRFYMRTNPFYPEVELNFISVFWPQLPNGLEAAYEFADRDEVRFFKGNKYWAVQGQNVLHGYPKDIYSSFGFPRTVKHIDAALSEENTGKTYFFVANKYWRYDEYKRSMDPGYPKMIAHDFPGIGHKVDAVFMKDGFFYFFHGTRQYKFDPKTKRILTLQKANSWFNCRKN
Method in brief: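 Quenched fluorescence assay using truncated human recombinant enzymes expressed in E. coli, at final concentrations of 8 nM for MMP-1 and 16 nM for MMP-3. Substrate was Mca-Pro-Leu-Gly-Leu-Dpa-Ala-Arg-NH₂ at 4 μM, at 25 °C, in 50 mM Tris pH 7.5, 0.2 M NaCl, 5 mM CaCl₂, 0.02% Brij-35. Fluorescence (ex 328/em 393 nm) was read kinetically for 30 min. Eight inhibitor concentrations were tested and IC50 was fitted from Vi/V0.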

[2] = target: T2, Collagenase 3 (Homo sapiens, UniProt P45452); experiment: Inhibitory activity against human matrix metalloprotease-13 in quenched fluorescence assay at pH 7.4
[3] = target: 72 kDa type IV collagenase (Homo sapiens, UniProt P08253); experiment: Inhibitory activity against matrix metalloprotease-2 (MMP-2) in quenched fluorescence assay at […]
Sequence of 72 kDa type IV collagenase (P08253 whole entry): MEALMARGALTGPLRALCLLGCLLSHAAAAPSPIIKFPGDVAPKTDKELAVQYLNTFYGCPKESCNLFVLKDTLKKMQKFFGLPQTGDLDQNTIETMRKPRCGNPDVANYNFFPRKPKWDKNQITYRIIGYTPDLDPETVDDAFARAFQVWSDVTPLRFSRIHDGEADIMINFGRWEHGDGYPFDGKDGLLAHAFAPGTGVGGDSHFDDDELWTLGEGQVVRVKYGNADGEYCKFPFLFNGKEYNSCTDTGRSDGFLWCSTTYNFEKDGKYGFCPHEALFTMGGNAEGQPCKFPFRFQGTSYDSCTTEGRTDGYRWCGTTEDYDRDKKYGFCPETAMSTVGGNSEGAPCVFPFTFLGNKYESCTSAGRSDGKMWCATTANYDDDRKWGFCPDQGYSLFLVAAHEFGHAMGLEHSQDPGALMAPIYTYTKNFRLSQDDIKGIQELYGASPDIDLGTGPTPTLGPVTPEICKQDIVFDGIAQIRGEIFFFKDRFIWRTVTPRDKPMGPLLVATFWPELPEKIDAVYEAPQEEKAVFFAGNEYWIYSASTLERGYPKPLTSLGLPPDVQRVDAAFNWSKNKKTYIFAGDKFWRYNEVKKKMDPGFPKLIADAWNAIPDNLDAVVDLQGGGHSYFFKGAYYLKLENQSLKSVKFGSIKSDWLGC
Method in brief: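 Full-length human recombinant proMMP-2 from CHO cells was activated with 1 mM APMA for 45 min and used at 1 nM final. Cleavage of 4 μM Mca-Pro-Leu-Gly-Leu-Dpa-Ala-Arg-NH₂ was followed at 25 °C in Tris pH 7.5/NaCl/CaCl₂/Brij-35 buffer, with fluorescence read kinetically for 30 min. IC50 came from 8 inhibitor concentrations.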

[4] = target: Stromelysin-1 (Homo sapiens, UniProt P08254); experiment: Inhibitory activity against human matrix metalloprotease-3 (MMP-3) ([…])
Sequence of Stromelysin-1 (P08254 whole entry): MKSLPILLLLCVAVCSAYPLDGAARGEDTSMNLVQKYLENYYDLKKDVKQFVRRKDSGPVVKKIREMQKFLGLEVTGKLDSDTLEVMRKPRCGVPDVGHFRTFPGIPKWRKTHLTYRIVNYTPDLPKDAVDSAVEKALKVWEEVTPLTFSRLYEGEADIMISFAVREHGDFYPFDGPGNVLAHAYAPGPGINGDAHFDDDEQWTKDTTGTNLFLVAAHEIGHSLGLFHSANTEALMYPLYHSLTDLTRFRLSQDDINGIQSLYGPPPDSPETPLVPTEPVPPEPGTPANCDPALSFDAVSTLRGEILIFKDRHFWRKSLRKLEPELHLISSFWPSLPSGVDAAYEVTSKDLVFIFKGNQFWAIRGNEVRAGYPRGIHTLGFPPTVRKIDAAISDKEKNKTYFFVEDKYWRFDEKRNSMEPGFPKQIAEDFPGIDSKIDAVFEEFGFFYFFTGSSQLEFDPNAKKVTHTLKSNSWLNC

[5] = Half life was determined in fasted rats using cassette dosing technique.; type: ADME, organism-based; conditions: rat, in vivo
Method in brief: (§1)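 Fasted rats (n = 3/4) received cassette doses of 4–5 compounds per experiment at 1–5 mg/kg of each inhibitor. Each study included a control compound previously characterized in a single-compound experiment, to validate the data set and detect problems such as saturation of elimination.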

[6] = Solubility was determined at a pH of […]; type: physicochemical; conditions: pH 7
[7] = Bioavailability in rat (fasted) using cassette dosing; type: ADME, organism-based; conditions: in vivo; method in brief: as §1
[8] = target: T2, Collagenase 3; experiment: Inhibition of human matrix metalloprotease-13 at pH 7.4

Row | IC50 [1] [nM] | IC50 [2] [nM] | IC50 [3] [nM] | IC50 [4] [nM] | half-life [5] [h] | solubility [6] [µg/mL] | bioavailability [7] [%] | IC50 [8] [nM] | SMILES
1 | > 10000 | 89 | 19 | 22100 | – | – | – | – | Cc1ccc(C#Cc2ccc(S(=O)(=O)NC(CC#Cc3ccccc3)C(=O)O)cc2)cc1 (configuration not stated)
2 | > 10000 | > 10000 | 2770 | > 10000 | – | – | – | – | COCC#CCC(NS(=O)(=O)c1ccc(NC(=O)N2CCOCC2)cc1)C(=O)O (configuration not stated)
3 | > 10000 | 35 | 9 | 4360 | 0.7 | 20 (≈ 43.5 µM) | 26 | – | COc1ccc(C#Cc2ccc(S(=O)(=O)NC(CC#Cc3ccccc3)C(=O)O)cc2)cc1 (configuration not stated)
4 | 6510 | 88 | 33 | 2340 | – | – | – | – | COCCOCOCC#CCC(NS(=O)(=O)c1ccc(-c2ccc(OC)cc2)cc1)C(=O)O (configuration not stated)
5 | > 10000 | 344 | 12 | 17400 | – | 4400 (≈ 7990 µM) | – | – | O=C(Nc1ccc(S(=O)(=O)NC(CC#CCN2CCOCC2)C(=O)O)cc1)c1ccc(Br)cc1 (configuration not stated)
6 | 11500 | – | 24 | 5060 | – | – | – | – | CSc1ccc(-c2ccc(S(=O)(=O)NC(CC#CCN3CCOCC3)C(=O)O)cc2)cc1 (configuration not stated)
7 | – | – | 28 | 6600 | 3.6 | 151000 (≈ 313000 µM) | 12 | – | COc1ccc(C#Cc2ccc(S(=O)(=O)NC(CC#CCN3CCOCC3)C(=O)O)cc2)cc1 (configuration not stated)
8 | 2000 | 21 | 12 | 2280 | 1.7 | 20 (≈ 45.9 µM) | 49 | – | COc1ccc(-c2ccc(S(=O)(=O)NC(CC#Cc3ccccc3)C(=O)O)cc2)cc1 (configuration not stated)
9 | 5600 | 231 | 175 | 8900 | – | – | – | – | O=C(O)C(CC#Cc1ccccc1)NS(=O)(=O)c1ccc(-c2ccc(F)cc2)cc1 (configuration not stated)
10 | > 10000 | – | 661 | > 10000 | – | – | – | – | COc1ccc(-c2ccc(S(=O)(=O)NC(CC#CCN3CCN(C(=O)OC(C)(C)C)CC3)C(=O)O)cc2)cc1 (configuration not stated)
11 | – | – | 46 | 10100 | – | – | – | 145 | COc1ccc(C#Cc2ccc(S(=O)(=O)NC(CC#Cc3ccccc3)C(=O)O)s2)cc1 (configuration not stated)
12 | > 10000 | – | 100 | > 10000 | – | – | – | – | COc1ccc(-c2ccc(S(=O)(=O)NC(CC#CCN3CCCC3)C(=O)O)cc2)cc1 (configuration not stated)
13 | 631 | 16 | 6 | 3400 | – | – | – | – | CSc1ccc(-c2ccc(S(=O)(=O)NC(CC#Cc3ccccc3)C(=O)O)cc2)cc1 (configuration not stated)
14 | 3250 | – | 20 | 1320 | – | 30 (≈ 67.9 µM) | – | – | COc1ccc(-c2ccc(S(=O)(=O)NC(CC#Cc3ccccc3)C(=O)O)s2)cc1 (configuration not stated)
15 | > 10000 | 127 | 6 | 3570 | – | – | – | – | O=C(Nc1ccc(S(=O)(=O)NC(CC#Cc2ccccc2)C(=O)O)cc1)c1ccc(Cl)cc1 (configuration not stated)
16 | 3400 | 33 | 8 | 5100 | – | 120 (≈ 249 µM) | – | – | CO[C@H](C#Cc1ccccc1)C(NS(=O)(=O)c1ccc(-c2ccc(SC)cc2)cc1)C(=O)O (some centres not stated)
17 | > 10000 | 2150 | 1470 | 4560 | – | – | – | – | O=C(O)C(CC#Cc1ccccc1)NS(=O)(=O)c1ccc(-c2ccc(Oc3ccccc3)cc2)cc1 (configuration not stated)
18 | > 10000 | – | 158 | 14600 | – | – | – | – | COc1ccc(-c2ccc(S(=O)(=O)NC(CC#Cc3ccc(N4CCOCC4)cc3)C(=O)O)cc2)cc1 (configuration not stated)

Row | IC50 [1] [nM] | IC50 [2] [nM] | IC50 [3] [nM] | IC50 [4] [nM] | half-life [5] [h] | solubility [6] [µg/mL] | bioavailability [7] [%] | IC50 [8] [nM] | SMILES
19 | 13700 | – | 104 | 10700 | – | – | – | – | COc1ccc(-c2ccc(S(=O)(=O)NC(CC#CCN3CCOCC3)C(=O)O)cc2)cc1 (configuration not stated)
20 | 24800 | 147 | 17 | 3330 | – | 12000 (≈ 26500 µM) | – | – | COCC#CCC(NS(=O)(=O)c1ccc(-c2ccc(Br)cc2)cc1)C(=O)O (configuration not stated)
21 | > 10000 | 2150 | 1480 | 4560 | – | – | – | – | O=C(O)C(CC#Cc1ccccc1)NS(=O)(=O)c1ccc(Oc2ccccc2)cc1 (configuration not stated)
22 | > 10000 | – | 8 | 9000 | – | 3200 (≈ 7170 µM) | – | – | COCC#CCC(NS(=O)(=O)c1ccc(NC(=O)c2ccc(OC)cc2)cc1)C(=O)O (configuration not stated)
23 | > 10000 | – | 547 | > 10000 | – | – | – | – | COc1ccc(-c2ccc(S(=O)(=O)NC(CC#CCN3CCN(c4ccccc4)CC3)C(=O)O)cc2)cc1 (configuration not stated)
24 | > 10000 | > 10000 | > 10000 | > 10000 | – | – | – | – | COc1ccc(S(=O)(=O)c2csc(S(=O)(=O)NC(CC#Cc3ccccc3)C(=O)O)c2)cc1 (configuration not stated)
25 | 4200 | 81 | 31 | 3700 | – | – | – | – | COc1ccc(-c2ccc(S(=O)(=O)NC(C(=O)O)[C@@H](C#Cc3ccccc3)OC)cc2)cc1 (some centres not stated)
26 | > 10000 | – | 297 | > 10000 | – | – | – | – | O=C(O)C(CC#CCN1CCOCC1)NS(=O)(=O)c1ccc(-c2ccccc2)cc1 (configuration not stated)
27 | > 10000 | 16900 | 567 | > 10000 | – | – | – | – | COCC#CCC(NS(=O)(=O)c1ccc(NC(=O)N2CCCC2)cc1)C(=O)O (configuration not stated)
28 | – | – | 87 | 16300 | – | – | – | – | O=C(O)C(CC#Cc1ccccc1)NS(=O)(=O)c1ccc(/N=N/c2ccccc2)cc1 (configuration not stated)
29 | 6150 | 76 | 20 | – | – | 5800 (≈ 14400 µM) | – | – | COCC#CCC(NS(=O)(=O)c1ccc(-c2ccc(OC)cc2)cc1)C(=O)O (configuration not stated)
30 | > 10000 | > 10000 | > 10000 | > 10000 | – | – | – | – | COc1ccc(S(=O)(=O)c2ccc(S(=O)(=O)NC(CC#Cc3ccccc3)C(=O)O)s2)cc1 (configuration not stated)
31 | > 10000 | 50 | 26 | 2430 | – | – | – | – | COCCOc1ccc(-c2ccc(S(=O)(=O)NC(CC#Cc3ccccc3)C(=O)O)cc2)cc1 (configuration not stated)
32 | > 10000 | – | 1160 | > 10000 | – | – | – | – | COc1ccc(-c2ccc(S(=O)(=O)NC(CC#CCN3CCN(S(C)(=O)=O)CC3)C(=O)O)cc2)cc1 (configuration not stated)
33 | > 10000 | 226 | 9 | 3920 | – | 410 (≈ 806 µM) | – | – | COc1ccc(C(=O)Nc2ccc(S(=O)(=O)NC(CC#CCOc3ccccc3)C(=O)O)cc2)cc1 (configuration not stated)
34 | > 10000 | 3050 | 380 | > 10000 | – | – | – | – | O=C(O)C(CC#CCN1CCCC1)NS(=O)(=O)c1ccc(-c2ccccc2)cc1 (configuration not stated)
35 | – | 2040 | – | 15400 | – | – | – | – | CCCCOc1ccc(S(=O)(=O)NC(CC#Cc2ccccc2)C(=O)O)cc1 (configuration not stated)
36 | > 10000 | > 1600 | 2390 | – | – | – | – | – | CCOc1cccc(-c2ccc(S(=O)(=O)NC(CC#Cc3ccccc3)C(=O)O)cc2)c1 (configuration not stated)

Row | SMILES | IC50 [1] [nM] | IC50 [2] [nM] | IC50 [3] [nM] | IC50 [4] [nM] | half-life [5] [h] | solubility [6] [µg/mL] | bioavailability [7] [%] | IC50 [8] [nM]
37 | COc1ccc(-c2ccc(S(=O)(=O)NC(CC#Cc3cccc(N4CCOCC4)c3)C(=O)O)cc2)cc1 (configuration not stated) | 3660 | 24 | 16 | 3520 | 0.1 | 580 (≈ 1110 µM) | 7 | –
38 | COCC#CCC(NS(=O)(=O)c1ccc(NC(=O)c2ccc(Br)cc2)cc1)C(=O)O (configuration not stated) | > 10000 | 270 | 6 | 8620 | – | – | – | –
39 | O=C(O)C(CC#Cc1ccccc1)NS(=O)(=O)c1ccc(-c2ccc3c(c2)OCO3)cc1 (configuration not stated) | 10300 | 104 | 29 | 5440 | – | 80 (≈ 178 µM) | – | –
40 | O=C(Nc1ccc(S(=O)(=O)NC(CC#CCOc2ccccc2)C(=O)O)cc1)c1ccc(Br)cc1 (configuration not stated) | > 10000 | – | 9 | 2850 | – | 50 (≈ 89.7 µM) | – | –
41 | O=C(O)C(CC#CCOc1ccccc1)NS(=O)(=O)c1ccc(-c2ccc(Br)cc2)cc1 (configuration not stated) | > 10000 | 254 | 23 | 1810 | – | – | – | –
42 | COc1ccc(-c2ccc(S(=O)(=O)NC(CC#CCc3ccccc3)C(=O)O)cc2)cc1 (configuration not stated) | 3340 | 22 | 33 | 777 | – | – | – | –
43 | O=C(O)C(CC#Cc1ccccc1)NS(=O)(=O)c1ccc(-c2ccc(-c3ccccc3)cc2)cc1 (configuration not stated) | > 10000 | 59 | 29 | > 10000 | – | – | – | –
44 | COc1ccc(-c2ccc(S(=O)(=O)NC(C(=O)O)[C@@H](C#Cc3ccccc3)OCc3ccccc3)cc2)cc1 (some centres not stated) | > 10000 | 14 | 8 | 4270 | – | – | – | –
